Results reported in ChEMBL document CHEMBL4428038, “Overcoming chloroquine resistance in malaria: Design, synthesis and structure-activity relationships of novel chemoreversal agents” (Eur J Med Chem, 2016).
≈ marks a conversion by molar mass, not a printed value. Calls of active or inactive are those of the source. The calls are words filed in the database; no cut-off is given here.

What was measured:
[1] = Solubility of compound in DMSO at 10 uM; type: physicochemical
Procedure, shortened: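 Solubility judged under the probe-3 uptake assay conditions. DMSO stocks were stored in aliquots and diluted to working concentration with PBS, protected from light. The compound was added to K1 parasite cultures (2.5% hematocrit, late-ring/early-trophozoite stage) with 6 of fluorescent CQ probe and incubated for 10 h at 37 °C.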

[2] = system: Plasmodium falciparum; assay: Intrinsic antimalarial activity against chloroquine-resistant Plasmodium falciparum NHP4559 harboring CRT K76T mutant assessed as reduction in parasite viability at 500 nM; type: functional, organism-based
[3] = system: Plasmodium falciparum; assay: Intrinsic antimalarial activity against chloroquine/artemisinin-resistant Plasmodium falciparum ARS272 harboring CRT K76T mutant assessed as reduction in parasite viability at 500 nM; type: functional, organism-based
[4] = Resistance index, ratio of chloroquine IC50 for intermediate chloroquine-resistant Plasmodium falciparum 7G8 isolate MRA-154 CRT SVMNT haplotype mutant to chloroquine IC50 for chloroquine-sensitive Plasmodium falciparum 3D7 isolate MRA-102 at 500 nM
Procedure, shortened: (§1)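 Chloroquine IC50 was measured with the chemoreversal agent fixed at 500 nM in K1 or 7G8 and in sensitive 3D7 (means, n = 3). The resistance ratio is the chloroquine IC50 in K1 or 7G8 divided by the chloroquine IC50 in 3D7.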

[5] = system: Plasmodium falciparum; assay: Intrinsic antimalarial activity against chloroquine-sensitive Plasmodium falciparum 3D7 isolate MRA-102 assessed as reduction in parasite viability at 500 nM; type: functional, organism-based
[6] = system: Plasmodium falciparum; assay: Intrinsic antimalarial activity against chloroquine/artemisinin-resistant Plasmodium falciparum NHP4773 harboring CRT K76T mutant assessed as reduction in parasite viability at 500 nM; type: functional, organism-based
[7] = system: Plasmodium falciparum; assay: Intrinsic antimalarial activity against chloroquine-sensitive Plasmodium falciparum HB3 isolate MRA-155 assessed as reduction in parasite viability at 500 nM; type: functional, organism-based
[8] = system: Plasmodium falciparum 7G8; assay: Inhibition of CRT SVMNT haplotype mutant in intermediate chloroquine-resistant Plasmodium falciparum 7G8 isolate MRA-154 t assessed as reversal of chloroquine resistance by measuring reduction in chloroquine IC50 at 500 nM relative to chloroquine alone
[9] = system: Plasmodium falciparum K1; assay: Inhibition of CRT CVIET haplotype mutant in Plasmodium falciparum K1 isolate MRA-159 infected in erythrocytes assessed as chloroquine-coumarin probe accumulation at 10 uM after 10 hrs by Hoechst 33342 staining based flow cytometry (reference value: 35.57 +/- 3.84%); type: cell-based; design: scale not given: the % may be the effect or the level left
Procedure, shortened: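 Infected erythrocyte cultures at 2.5% hematocrit and 7–12% parasitemia, synchronized to late-ring/early-trophozoite stage, were incubated with chloroquine-coumarin probe plus test agent for 10 h at 37 C. Cells were then washed, resuspended in PBS and read by flow cytometry (405 nm excitation, 450/50 filter). Hoechst-stained duplicate wells set parasitemia. Uptake = % infected erythrocytes fluorescent. Controls: PBS (negative), desipramine and parent compound (positive). ≥3 independent experiments; mean ± SEM.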

[10] = Permeability of compound incubated for 6 hrs at pH 7.4 by PAMPA; type: ADME; settings: read-out: Peff
[11] = system: Plasmodium falciparum; assay: Potentiation of chloroquine-induced antimalarial activity against chloroquine-sensitive Plasmodium falciparum HB3 isolate MRA-155 assessed as reduction in chloroquine IC50 at 500 nM relative to chloroquine alone; type: functional
[12] = system: Plasmodium falciparum; assay: Intrinsic antimalarial activity against chloroquine/artemisinin-resistant Plasmodium falciparum ARS233 harboring CRT K76T mutant assessed as reduction in parasite viability at 500 nM; type: functional, organism-based
[13] = system: T1, Chloroquine resistance transporter (Plasmodium falciparum), Q9N623 [K76T]; assay: Inhibition of CRT K76T mutant in chloroquine/artemisinin-resistant Plasmodium falciparum NHP4773 assessed as reversal of chloroquine resistance by measuring reduction in chloroquine IC50 at 500 nM relative to chloroquine alone
T1 sequence (whole entry): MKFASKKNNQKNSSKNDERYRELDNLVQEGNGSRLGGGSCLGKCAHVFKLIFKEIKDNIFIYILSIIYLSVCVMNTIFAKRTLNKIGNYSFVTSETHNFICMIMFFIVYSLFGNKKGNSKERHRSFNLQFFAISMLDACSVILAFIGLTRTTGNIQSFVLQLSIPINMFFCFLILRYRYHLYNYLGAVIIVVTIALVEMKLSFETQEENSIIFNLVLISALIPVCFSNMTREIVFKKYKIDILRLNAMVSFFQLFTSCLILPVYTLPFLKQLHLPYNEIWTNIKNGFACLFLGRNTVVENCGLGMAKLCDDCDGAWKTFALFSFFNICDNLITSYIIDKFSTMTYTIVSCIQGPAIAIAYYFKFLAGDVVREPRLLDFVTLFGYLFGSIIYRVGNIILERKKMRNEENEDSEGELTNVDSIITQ

[14] = Resistance index, ratio of chloroquine IC50 for chloroquine-resistant Plasmodium falciparum K1 isolate MRA-159 CRT CVIET haplotype mutant to chloroquine IC50 for chloroquine-sensitive Plasmodium falciparum 3D7 isolate MRA-102 at 500 nM; procedure, shortened: as §1
[15] = system: Plasmodium falciparum; assay: Potentiation of chloroquine-induced antimalarial activity against chloroquine-sensitive Plasmodium falciparum 3D7 isolate MRA-102 assessed as reduction in chloroquine IC50 at 500 nM relative to chloroquine alone; type: functional
[16] = system: Plasmodium falciparum; assay: Intrinsic antimalarial activity against chloroquine-resistant Plasmodium falciparum Dd2 isolate MRA-156 harboring CRT K76T mutant assessed as reduction in parasite viability at 500 nM; type: functional, organism-based
[17] = system: Plasmodium falciparum K1; assay: Inhibition of CRT CVIET haplotype mutant in chloroquine-resistant Plasmodium falciparum K1 isolate MRA-159 assessed as reversal of chloroquine resistance by measuring reduction in chloroquine IC50 at 500 nM relative to chloroquine alone
[18] = system: Plasmodium falciparum; assay: Intrinsic antimalarial activity against chloroquine-resistant Plasmodium falciparum K1 isolate MRA-159 harboring CRT CVIET haplotype mutant assessed as reduction in parasite viability at 500 nM; type: functional, organism-based
[19] = system: T1, Chloroquine resistance transporter (Plasmodium falciparum), Q9N623 [K76T]; assay: Inhibition of CRT K76T mutant in chloroquine/artemisinin-resistant Plasmodium falciparum ARS233 assessed as reversal of chloroquine resistance by measuring reduction in chloroquine IC50 at 500 nM relative to chloroquine alone
[20] = Aqueous kinetic solubility of compound in pH 7.4 solution incubated for 24 hrs; type: physicochemical; settings: for solubility kinetic at 24 h: aqueous solution pH 7.4, pH 7.4, read-out: Kinetic_solubility
[21] = system: T1, Chloroquine resistance transporter (Plasmodium falciparum), Q9N623 [K76T]; assay: Inhibition of CRT K76T mutant in chloroquine/artemisinin-resistant Plasmodium falciparum ARS272 assessed as reversal of chloroquine resistance by measuring reduction in chloroquine IC50 at 500 nM relative to chloroquine alone
[22] = system: T1, Chloroquine resistance transporter (Plasmodium falciparum), Q9N623 [K76T]; assay: Inhibition of CRT K76T mutant in chloroquine-resistant Plasmodium falciparum NHP4559 assessed as reversal of chloroquine resistance by measuring reduction in chloroquine IC50 at 500 nM relative to chloroquine alone
[23] = Inhibition of CRT CVIET haplotype mutant in Plasmodium falciparum K1 isolate MRA-159 infected in erythrocytes assessed as reversal of chloroquine resistance by measuring reduction in chloroquine IC50 by Hoechst 33342 staining based flow cytometry; type: cell-based
Procedure, shortened: (§2)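 Chloroquine IC50 was determined in the presence of a fixed 500 nM chemoreversal agent, against chloroquine alone. The RMI is the ratio of chloroquine IC50 with agent to chloroquine IC50 alone. Mean of n = 3; two-tailed t test versus chloroquine without agent.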

[24] = system: T1, Chloroquine resistance transporter (Plasmodium falciparum), Q9N623 [K76T]; assay: Inhibition of CRT K76T mutant in chloroquine-resistant Plasmodium falciparum Dd2 isolate MRA-156 assessed as reversal of chloroquine resistance by measuring reduction in chloroquine IC50 at 500 nM relative to chloroquine alone
[25] = Permeability of compound incubated for 16 hrs at pH 7.4 by PAMPA; type: ADME; settings: read-out: Peff
[26] = system: Plasmodium falciparum; assay: Intrinsic antimalarial activity against intermediate chloroquine-resistant Plasmodium falciparum 7G8 isolate MRA-154 harboring CRT SVMNT haplotype mutant assessed as reduction in parasite viability at 500 nM; type: functional, organism-based
[27] = Therapeutic index, ratio of IC50 for TAMH to EC50 for chloroquine-resistant Plasmodium falciparum K1 isolate MRA-159 CRT CVIET haplotype mutant; type: toxicity; settings: mouse, TAMH cells; read-out: Ratio IC50/EC50
Procedure, shortened: (§3)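 Host-cell IC50 was measured by ATP-luminescence viability assay in TAMH hepatocytes (mean of n = 4 independent determinations) or AC10 cardiomyocytes. Each IC50 was divided by the K1 EC50, the concentration of chemoreversal agent that halves the chloroquine concentration needed for 50% parasite inhibition.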

[28] = Cytotoxicity against human AC10 cells assessed as reduction in cell viability by CellTiter-Glo assay; type: cell-based
Procedure, shortened: (§4)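 For TAMH (hepatocyte line) and AC10 (cardiomyocyte line), viability was read by ATP luminescence (CellTiter-Glo), and the value reported is IC50.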

[29] = system: TAMH; assay: Cytotoxicity against TAMH assessed as reduction in cell viability by CellTiter-Glo assay; type: cell-based; settings: Mus musculus; procedure, shortened: as §4
[30] = Therapeutic index, ratio of IC50 for human AC10 cells to EC50 for chloroquine-resistant Plasmodium falciparum K1 isolate MRA-159 CRT CVIET haplotype mutant; type: toxicity; settings: read-out: Ratio IC50/EC50; procedure, shortened: as §3
[31] = Inhibition of CRT CVIET haplotype mutant in chloroquine-resistant Plasmodium falciparum K1 isolate MRA-159 assessed as reversal of chloroquine resistance by measuring reduction in chloroquine IC50 relative to chloroquine alone; procedure, shortened: as §2

Row | SMILES | Activity [2] | Activity [3] | Ratio IC50 [4] | Activity [5] | Activity [6] | Activity [7] | Ratio IC50 [8] | Activity [9] [%] | Ratio IC50 [11] | Activity [12] | Ratio IC50 [13] | Ratio IC50 [14] | Ratio IC50 [15] | Activity [16] | Ratio IC50 [17] | Activity [18] | Ratio IC50 [19] | Ratio IC50 [21] | Ratio IC50 [22] | Ratio IC50 [24] | further results
1 | CC(C)(C)OC(=O)N1CCN(C2Cc3ccccc3Sc3ccccc32)CC1 (stereo unspecified) |  |  |  |  |  |  |  |  |  |  |  |  |  |  |  |  |  |  |  |  | solubility [1]: Insoluble
2 | CN(C)C(=O)C(CCN1CCC(O)(c2ccc(Cl)cc2)CC1)(c1ccccc1)c1ccccc1 [LOPERAMIDE] | inactive | inactive | 3.4 | inactive | inactive | inactive | 0.59 | 87.6 | 1.04 | inactive | 0.64 | 14 | 1.08 | inactive | 0.74 | inactive | 0.64 | 0.75 | 0.79 | 0.82 | Papp at 6 h [10]: 16 ×10⁻⁶ cm/s; Kinetic_solubility ([20]; buffer, pH 7.4, 24 h): 410 µg/mL; EC50 [23]: 685 nM; Papp at 16 h [25]: 12.5 ×10⁻⁶ cm/s; Activity [26]: inactive
3 | CN1CCN(C2Cc3ccccc3Sc3ccccc32)CC1 (stereo unspecified) |  |  |  |  |  |  |  |  |  |  |  |  |  |  |  |  |  |  |  |  | solubility [1]: Insoluble
4 | NC(=O)C(CCN1CCC(O)(c2ccc(Cl)cc2)CC1)(c1ccccc1)c1ccccc1 | inactive | inactive | 6.2 | inactive | inactive | inactive | 1.25 | 73.5 | 1.06 | inactive | 0.96 | 14.8 | 1.23 | inactive | 0.89 | inactive | 0.91 | 0.94 | 1.01 | 1.16 | selectivity ratio [27]: 210; IC50 [28]: 45200 nM; Papp at 6 h [10]: 0.65 ×10⁻⁶ cm/s; IC50 [29]: 101000 nM; solubility kinetic at 24 h [20]: > 450 µg/mL; selectivity ratio [30]: 94; Papp at 16 h [25]: 1.78 ×10⁻⁶ cm/s; Activity [26]: inactive; EC50 [31]: 482 nM
5 | CN1CCN(C2Cc3ccccc3Sc3ccc(Cl)cc32)CC1 (stereo unspecified) [CLOROTEPINE] | inactive | inactive | 6.4 | inactive | inactive | inactive | 1.12 | 82.8 | 1.04 | inactive | 0.87 | 18.1 | 1.07 | inactive | 0.94 | inactive | 0.87 | 1.05 | 1.09 | 0.98 | solubility kinetic at 24 h [20]: 34.9 µg/mL (≈ 101 µM); EC50 [23]: 1270 nM; Activity [26]: inactive
6 | Ic1ccccc1CN[C@@H]1C2CCN(CC2)[C@@H]1C(c1ccccc1)c1ccccc1 | inactive | inactive | 3.4 | inactive | inactive | inactive | 0.59 | 80.5 | 1.09 | inactive | 0.27 | 5 | 1.07 | inactive | 0.26 | inactive | 0.2 | 0.26 | 0.28 | 0.37 | selectivity ratio [27]: 175; Papp at 6 h [10]: 10.4 ×10⁻⁶ cm/s; IC50 [29]: 17200 nM; solubility kinetic at 24 h [20]: 31 µg/mL (≈ 61 µM); EC50 [23]: 98 nM; Papp at 16 h [25]: 8.24 ×10⁻⁶ cm/s; Activity [26]: inactive
